In test [1] the target is Inosine-5'-monophosphate dehydrogenase 2 (Homo sapiens) (UniProt P12268). Briefly: Inhibition of human IMPDH2 assessed as reduction in NADH production at 5 uM.
Test [2] has as its target T1, Inosine-5'-monophosphate dehydrogenase (Cryptosporidium parvum, UniProt Q8T6T2).
T1 sequence (Q8T6T2 whole entry): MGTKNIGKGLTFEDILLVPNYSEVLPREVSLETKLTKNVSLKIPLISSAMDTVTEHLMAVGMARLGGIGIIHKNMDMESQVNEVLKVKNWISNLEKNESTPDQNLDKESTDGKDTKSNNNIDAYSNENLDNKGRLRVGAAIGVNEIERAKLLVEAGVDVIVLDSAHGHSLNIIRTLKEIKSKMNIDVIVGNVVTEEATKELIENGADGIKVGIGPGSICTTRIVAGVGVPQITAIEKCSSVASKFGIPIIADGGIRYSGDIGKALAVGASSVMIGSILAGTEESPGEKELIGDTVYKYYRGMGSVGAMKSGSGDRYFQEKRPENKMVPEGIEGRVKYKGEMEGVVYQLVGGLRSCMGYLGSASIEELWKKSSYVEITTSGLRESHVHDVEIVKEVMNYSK
Briefly: Inhibition of Cryptosporidium parvum IMPDH assessed as reduction in NADH production. The procedure, abridged:
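Purified expressed CpIMPDH enzyme; activity followed by NADH production. IC50 taken as the average of three independent experiments unless otherwise noted.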

Molecules are shown by their SMILES.

Chain of Inosine-5'-monophosphate dehydrogenase 2 (Homo sapiens) (P12268 2-514 limits assumed): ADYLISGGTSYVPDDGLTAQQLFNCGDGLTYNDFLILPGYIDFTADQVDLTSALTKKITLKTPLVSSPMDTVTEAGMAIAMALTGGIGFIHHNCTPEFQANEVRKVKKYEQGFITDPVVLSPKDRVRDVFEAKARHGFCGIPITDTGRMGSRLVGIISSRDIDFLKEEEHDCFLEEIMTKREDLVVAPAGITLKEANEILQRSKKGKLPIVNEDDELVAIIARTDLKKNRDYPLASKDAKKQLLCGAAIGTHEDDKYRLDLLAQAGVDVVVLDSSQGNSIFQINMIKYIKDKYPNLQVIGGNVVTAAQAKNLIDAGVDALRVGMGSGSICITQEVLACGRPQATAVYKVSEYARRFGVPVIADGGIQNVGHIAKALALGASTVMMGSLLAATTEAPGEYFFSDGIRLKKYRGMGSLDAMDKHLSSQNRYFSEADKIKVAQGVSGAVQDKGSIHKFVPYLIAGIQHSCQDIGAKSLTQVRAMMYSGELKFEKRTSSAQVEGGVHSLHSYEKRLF

As for `O=C(Cn1ncc2c(=O)oc3ccccc3c21)Nc1ccc2c(c1)OCCO2`, the inhibition – broadly, the change of the read-out against control, counted positive when it falls – in test [1] is less than 20%. Besides, the IC50 (as a rule, the concentration needed to halve the response being measured) in test [2] came to 0.19 µM.

In the case of `O=C(Cn1ncc2c(=O)oc3ccccc3c21)Nc1ccc2ccccc2c1`, the inhibition in test [1] is less than 20%. In addition, the IC50 in test [2] worked out at 0.067 µM.

With `O=C(Cn1ncc2c(=O)oc3ccccc3c21)Nc1ccc(F)cc1`, the inhibition in test [1] was less than 20%. Moreover, in test [2], the IC50 was determined as 0.46 µM.

On to `O=C(Cn1ncc2c(=O)oc3ccccc3c21)Nc1ccc(C(F)(F)F)cc1`, for which the inhibition in test [1] is less than 20%. In test [2], the IC50 was found to be 0.58 µM.

Take `O=C(Cn1ncc2c(=O)oc3ccccc3c21)Nc1ccc2cc[nH]c2c1`: the inhibition in test [1] is less than 20%. In addition, in test [2], the IC50 is 0.12 µM.

Turning to `O=C(Cn1ncc2c(=O)oc3ccccc3c21)Nc1ccc2ncccc2c1`, the inhibition in test [1] was less than 20%. In test [2], the IC50 is 0.08 µM.

For `O=C(Cn1ncc2c(=O)oc3ccccc3c21)Nc1ccccc1Cl`, the IC50 in test [2] is more than 5 µM.

Turning to `COc1cc(NC(=O)Cn2ncc3c(=O)oc4ccccc4c32)ccc1Cl`, the inhibition in test [1] was less than 20%. Also, the IC50 in test [2] amounted to 0.02 µM.

`COc1cc(NC(=O)C(C)n2ncc3c(=O)oc4ccccc4c32)ccc1Cl` (stereo unspecified): the inhibition in test [1] is less than 20%. In test [2], the IC50 was 0.063 µM.

`COc1cc(NC(=O)Cn2ncc3c2-c2ccccc2CC3)ccc1Cl`: the inhibition in test [1] was less than 20%. In test [2], the IC50 turned out to be 0.1 µM.

As for `O=C(Cn1ncc2c(=O)oc3ccccc3c21)Nc1cccc(Cl)c1`, the IC50 in test [2] is more than 5 µM.

In the case of `COc1cc(NC(=O)Cn2ncc3c(=O)oc4cc(C)ccc4c32)ccc1Cl`, the IC50 in test [2] stood at 2 µM.

As for `O=C(Cn1ncc2c(=O)oc3ccccc3c21)Nc1ccc2[nH]ccc2c1`, in test [2], the IC50 is more than 5 µM.

Turning to `COc1cc(NC(=O)Cn2ncc3c2-c2ccccc2OC3)ccc1Cl`, the inhibition in test [1] is less than 20%. Also, the IC50 in test [2] is 0.07 µM.

In the case of `O=C(Cn1ncc2c(=O)oc3ccccc3c21)Nc1ccc2[nH]cnc2c1`, the IC50 in test [2] amounted to 2.5 µM.

With `COc1ccc(NC(=O)Cn2ncc3c(=O)oc4ccccc4c32)cc1OC`, the IC50 in test [2] amounted to 2.5 µM.

In the case of `O=C(Cn1ncc2c(=O)oc3ccccc3c21)Nc1ccc(Cl)c(Cl)c1`, the inhibition in test [1] was less than 20%. Further, the IC50 in test [2] came to 0.044 µM.

For `COc1cccc(NC(=O)Cn2ncc3c(=O)oc4ccccc4c32)c1`, the IC50 in test [2] came out at 1.5 µM.

Turning to `COc1cc(N(C)C(=O)Cn2ncc3c(=O)oc4ccccc4c32)ccc1Cl`, the IC50 in test [2] is more than 5 µM.

In the case of `O=C(Cn1ncc2c(=O)oc3ccccc3c21)Nc1ccc(Cl)cc1Cl`, in test [2], the IC50 is more than 5 µM.

These data come from ChEMBL document CHEMBL3351328.
